From ChEMBL document CHEMBL1240414, “Synthesis and anticonvulsant activity of new 6-methyl-1-substituted-4,6-diazaspiro[2.4]heptane-5,7-diones” (Eur J Med Chem, 2010)
The source made the active and inactive calls.

Experiments:
Rattus norvegicus [1] = assay: Anticonvulsant activity in Kunming rat assessed as protection against maximal electroshock-induced seizures at 30 mg/kg, po after 0.5 hrs; type: functional
Summary of the method: (§1)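 Male Kunming rats (250 ± 5.0 g) were dosed orally at 30 mg/kg, four rats per compound. Seizures were induced by a 150-mA corneal current for 0.2 s at 0.25, 0.5, 1, 2 and 4 h after dosing. Readout was the number of rats out of four protected against hindlimb tonic extension.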

Mus musculus [2] = assay: Anticonvulsant activity in ip dosed Kunming mouse assessed as protection against subcutaneous pentylenetetrazole-induced seizures; type: functional
Summary of the method: (§2)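 Quantitative phase-II study in groups of 10 male Kunming mice. A range of ip doses in 0.5% carboxymethyl cellulose-0.9% saline (0.1 ml) was given until at least three points fell within 10–90% seizure protection (MES or scPTZ) or minimal neurotoxicity. Rotorod toxicity was read 30 min after dosing.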

Mus musculus [3] = assay: Anticonvulsant activity in ip dosed Kunming mouse assessed as time peak effect; type: functional
Mus musculus [4] = assay: Anticonvulsant activity in Kunming mouse assessed as protection against maximal electroshock-induced seizures at 30 mg/kg, ip after 0.5 hrs; type: functional, organism-based; parameters: dose 30 mg/kg
Mus musculus [5] = assay: Anticonvulsant activity in Kunming mouse assessed as protection against maximal electroshock-induced seizures at 100 mg/kg, ip after 4 hrs; type: functional, organism-based; parameters: dose 100 mg/kg
Mus musculus [6] = assay: Anticonvulsant activity in Kunming mouse assessed as protection against maximal electroshock-induced seizures at 300 mg/kg, ip after 4 hrs; type: functional, organism-based; parameters: dose 300 mg/kg
Mus musculus [7] = assay: Anticonvulsant activity in Kunming mouse assessed as protection against subcutaneous pentylenetetrazole-induced seizures at 30 mg/kg, ip after 0.5 hrs; type: functional, organism-based; parameters: dose 30 mg/kg
Summary of the method: (§3)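 Male Kunming mice (20 ± 2.0 g) received the compound ip as a suspension in 0.5% methylcellulose at 30, 100 or 300 mg/kg, one to four mice per dose. Pentylenetetrazole in 0.9% saline was given sc at 0.5 h and 4.0 h after dosing. Protection meant no threshold seizure (one clonic spasm episode of at least 5 s). Scored as protected/tested.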

Mus musculus [8] = assay: Anticonvulsant activity in Kunming mouse assessed as protection against subcutaneous pentylenetetrazole-induced seizures at 100 mg/kg, ip after 0.5 hrs; type: functional, organism-based; parameters: dose 100 mg/kg; summary of the method: as §3
Mus musculus [9] = assay: Anticonvulsant activity in Kunming mouse assessed as protection against subcutaneous pentylenetetrazole-induced seizures at 300 mg/kg, ip after 0.5 hrs; type: functional, organism-based; parameters: dose 300 mg/kg; summary of the method: as §3
Mus musculus [10] = assay: Anticonvulsant activity in Kunming mouse assessed as protection against subcutaneous pentylenetetrazole-induced seizures at 30 mg/kg, ip after 4 hrs; type: functional, organism-based; parameters: dose 30 mg/kg; summary of the method: as §3
Mus musculus [11] = assay: Neurotoxicity in Kunming mouse assessed as minimum motor impairment at 30 mg/kg, ip after 0.5 hrs by rotarod test; type: toxicity, organism-based; parameters: dose 30 mg/kg, route intraperitoneal; conditions: in vivo
Summary of the method: (§4)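 Rotorod neurotoxicity in male Kunming mice (20 ± 2.0 g) given ip doses of 30, 100 or 300 mg/kg as a suspension in 0.5% methylcellulose, one to four mice per dose. Motor impairment was examined at 0.5 h and 4.0 h after injection. Reported as number of animals showing toxicity/number tested.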

Mus musculus [12] = assay: Neurotoxicity in Kunming mouse assessed as minimum motor impairment at 100 mg/kg, ip after 0.5 hrs by rotarod test; type: toxicity, organism-based; parameters: dose 100 mg/kg, route intraperitoneal; conditions: in vivo; summary of the method: as §4
Mus musculus [13] = assay: Neurotoxicity in Kunming mouse assessed as minimum motor impairment at 300 mg/kg, ip after 0.5 hrs by rotarod test; type: toxicity, organism-based; parameters: dose 300 mg/kg, route intraperitoneal; conditions: in vivo; summary of the method: as §4
Mus musculus [14] = assay: Neurotoxicity in Kunming mouse assessed as minimum motor impairment at 30 mg/kg, ip after 4 hrs by rotarod test; type: toxicity, organism-based; parameters: dose 30 mg/kg, route intraperitoneal; conditions: in vivo; summary of the method: as §4
Mus musculus [15] = assay: Neurotoxicity in Kunming mouse assessed as minimum motor impairment at 100 mg/kg, ip after 4 hrs by rotarod test; type: toxicity, organism-based; parameters: dose 100 mg/kg, route intraperitoneal; conditions: in vivo; summary of the method: as §4
Mus musculus [16] = assay: Neurotoxicity in Kunming mouse assessed as minimum motor impairment at 300 mg/kg, ip after 4 hrs by rotarod test; type: toxicity, organism-based; parameters: dose 300 mg/kg, route intraperitoneal; conditions: in vivo; summary of the method: as §4
Rattus norvegicus [17] = assay: Anticonvulsant activity in Kunming rat assessed as protection against maximal electroshock-induced seizures at 30 mg/kg, po after 0.25 hrs; type: functional; summary of the method: as §1
Rattus norvegicus [18] = assay: Anticonvulsant activity in Kunming rat assessed as protection against maximal electroshock-induced seizures at 30 mg/kg, po after 1 hr; type: functional; summary of the method: as §1
Rattus norvegicus [19] = assay: Anticonvulsant activity in Kunming rat assessed as protection against maximal electroshock-induced seizures at 30 mg/kg, po after 2 hrs; type: functional; summary of the method: as §1
Rattus norvegicus [20] = assay: Anticonvulsant activity in Kunming rat assessed as protection against maximal electroshock-induced seizures at 30 mg/kg, po after 4 hrs; type: functional; summary of the method: as §1
Rattus norvegicus [21] = assay: Neurotoxicity in Kunming rat assessed as minimum motor impairment at 30 mg/kg, po after 0.25 hrs by rotarod test; type: toxicity, organism-based; parameters: dose 30 mg/kg, route oral; conditions: in vivo
Summary of the method: (§5)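 Rotorod neurotoxicity in male Kunming rats (250 ± 5.0 g) given 30 mg/kg po, four rats per compound. Motor impairment was assessed at 0.25, 0.5, 1, 2 and 4 h after oral administration.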

Rattus norvegicus [22] = assay: Neurotoxicity in Kunming rat assessed as minimum motor impairment at 30 mg/kg, po after 0.5 hrs by rotarod test; type: functional, organism-based; parameters: dose 30 mg/kg; summary of the method: as §5
Rattus norvegicus [23] = assay: Neurotoxicity in Kunming rat assessed as minimum motor impairment at 30 mg/kg, po after 1 hr by rotarod test; type: functional, organism-based; parameters: dose 30 mg/kg; summary of the method: as §5
Rattus norvegicus [24] = assay: Neurotoxicity in Kunming rat assessed as minimum motor impairment at 30 mg/kg, po after 2 hrs by rotarod test; type: functional, organism-based; parameters: dose 30 mg/kg; summary of the method: as §5
Rattus norvegicus [25] = assay: Neurotoxicity in Kunming rat assessed as minimum motor impairment at 30 mg/kg, po after 4 hrs by rotarod test; type: functional, organism-based; parameters: dose 30 mg/kg; summary of the method: as §5
Rattus norvegicus [26] = assay: Anticonvulsant activity in Kunming rat assessed as protection against subcutaneous pentylenetetrazole-induced seizures at 30 mg/kg, po after 1 hr; type: functional
Mus musculus [27] = assay: Anticonvulsant activity in ip dosed Kunming mouse assessed as protection against maximal electroshock-induced seizures; type: functional; summary of the method: as §2
[28] = Neurotoxicity in ip dosed Kunming mouse assessed as minimum motor impairment by rotarod test; type: toxicity, organism-based; conditions: in vivo; summary of the method: as §2
Mus musculus [29] = assay: Protective index, ratio of TD50 for neurotoxicity in ip dosed Kunming mouse to ED50 for Kunming mouse by MES test; type: functional
Mus musculus [30] = assay: Protective index, ratio of TD50 for neurotoxicity in ip dosed Kunming mouse to ED50 for Kunming mouse by sPTZ test; type: functional
Mus musculus [31] = assay: Anticonvulsant activity in Kunming mouse assessed as protection against maximal electroshock-induced seizures at 100 mg/kg, ip after 0.5 hrs; type: functional, organism-based; parameters: dose 100 mg/kg
Mus musculus [32] = assay: Anticonvulsant activity in Kunming mouse assessed as protection against maximal electroshock-induced seizures at 30 mg/kg, ip after 4 hrs; type: functional, organism-based; parameters: dose 30 mg/kg
Mus musculus [33] = assay: Anticonvulsant activity in Kunming mouse assessed as protection against subcutaneous pentylenetetrazole-induced seizures at 100 mg/kg, ip after 4 hrs; type: functional, organism-based; parameters: dose 100 mg/kg; summary of the method: as §3
Rattus norvegicus [34] = assay: Anticonvulsant activity in Kunming rat assessed as protection against subcutaneous pentylenetetrazole-induced seizures at 30 mg/kg, po after 0.5 hrs; type: functional
Mus musculus [35] = assay: Anticonvulsant activity in Kunming mouse assessed as protection against subcutaneous pentylenetetrazole-induced seizures at 300 mg/kg, ip after 4 hrs; type: functional, organism-based; parameters: dose 300 mg/kg; summary of the method: as §3

SMILES	Activity (Rattus norvegicus [1])	Activity (Mus musculus [4])	Activity (Mus musculus [6])	Activity (Mus musculus [7])	Activity (Mus musculus [10])	Activity (Mus musculus [11])	Activity (Mus musculus [12])	Activity (Mus musculus [13])	Activity (Mus musculus [14])	Activity (Mus musculus [15])	Activity (Mus musculus [16])	Activity (Rattus norvegicus [17])	Activity (Rattus norvegicus [18])	Activity (Rattus norvegicus [19])	Activity (Rattus norvegicus [20])	Activity (Rattus norvegicus [21])	Activity (Rattus norvegicus [22])	Activity (Rattus norvegicus [23])	Activity (Rattus norvegicus [24])	Activity (Rattus norvegicus [25])	also measured
O=C1NC(=O)C(c2ccccc2)(c2ccccc2)N1 [PHENYTOIN]	Active																				ED50 (Mus musculus [2]): > 300 mg/kg; Time (Mus musculus [3]): 2 h
CN1C(=O)NC2(CC2c2ccc(F)cc2)C1=O (stereo unspecified)	25%	Active	Active	Active	inactive	Non-toxic	Non-toxic	Non-toxic	Non-toxic	Non-toxic	Non-toxic	inactive	inactive	25%	inactive	Non-toxic	Not toxic	Not toxic	Not toxic	Not toxic	Activity (Mus musculus [5]): Active; Activity (Mus musculus [8]): Active; Activity (Mus musculus [9]): Active; Activity (Rattus norvegicus [26]): 25%
CN1C(=O)NC2(CC2c2ccc(S(C)(=O)=O)cc2)C1=O (stereo unspecified)	50%	Active	Active	Active	inactive	Non-toxic	Non-toxic		Non-toxic	Non-toxic	Non-toxic	inactive	50%	75%	75%	Non-toxic	Not toxic	Not toxic	Not toxic	Not toxic	Activity (Mus musculus [5]): Active; Activity (Mus musculus [8]): Active; Activity (Mus musculus [9]): Active; Activity (Rattus norvegicus [26]): 25%; ED50 (Mus musculus [27]): 12.5 mg/kg; ED50 (Mus musculus [2]): 427 mg/kg; TD50 [28]: 310 mg/kg; PI (Mus musculus [29]): 24.8; PI (Mus musculus [30]): 0.73; Time (Mus musculus [3]): 0.5 h
COc1cccc(C2CC23NC(=O)N(C)C3=O)c1OC (stereo unspecified)		Active	Active	inactive	inactive	Non-toxic	Non-toxic	Toxic	Non-toxic	Non-toxic	Non-toxic					Non-toxic	Not toxic	Not toxic	Not toxic	Not toxic	Activity (Mus musculus [31]): Active; Activity (Mus musculus [32]): inactive; Activity (Mus musculus [33]): inactive; Activity (Rattus norvegicus [34]): 25%; Activity (Rattus norvegicus [26]): inactive
CN1C(=O)NC2(CC2c2ccccc2)C1=O (stereo unspecified)	25%	Active		inactive	inactive	Non-toxic	Non-toxic	Toxic	Non-toxic	Non-toxic		inactive	inactive	inactive	inactive	Non-toxic	Not toxic	Not toxic	Not toxic	Not toxic	Activity (Mus musculus [8]): inactive; Activity (Mus musculus [9]): inactive; Activity (Mus musculus [33]): inactive; Activity (Mus musculus [35]): inactive
CCCCC1CC12NC(=O)N(C)C2=O (stereo unspecified)	inactive	Active		Active	inactive	Non-toxic	Non-toxic	Non-toxic	Non-toxic	Non-toxic	Non-toxic	25%	50%	inactive	inactive	Non-toxic	Not toxic	Not toxic	Not toxic	Not toxic	Activity (Mus musculus [33]): inactive
COc1ccc(C2CC23NC(=O)N(C)C3=O)c(OC)c1OC (stereo unspecified)		inactive	Active	inactive	inactive	Non-toxic	Non-toxic	Non-toxic	Non-toxic	Non-toxic	Non-toxic					Non-toxic	Not toxic	Not toxic	Not toxic	Not toxic	Activity (Mus musculus [32]): inactive; Activity (Mus musculus [5]): inactive; Activity (Rattus norvegicus [26]): inactive
